In paper PMC6648814 (ACS Omega, 2019):

Legend:
DfrB4 = target: T1, DfrB4 (Escherichia coli, UniProt Q8VNN1); assay: DfrB4 inhibition, kinetic assay; format: biochemical
T1 sequence (Q8VNN1 1-78): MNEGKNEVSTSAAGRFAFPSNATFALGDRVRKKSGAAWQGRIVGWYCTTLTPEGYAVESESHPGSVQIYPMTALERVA

hDfr = target: T2, hDfr (Homo sapiens, UniProt P00374); assay: human Dfr inhibition, kinetic assay; format: biochemical; conditions: for inhibition of hDfr (in words): selectivity
T2 sequence (P00374 1-187): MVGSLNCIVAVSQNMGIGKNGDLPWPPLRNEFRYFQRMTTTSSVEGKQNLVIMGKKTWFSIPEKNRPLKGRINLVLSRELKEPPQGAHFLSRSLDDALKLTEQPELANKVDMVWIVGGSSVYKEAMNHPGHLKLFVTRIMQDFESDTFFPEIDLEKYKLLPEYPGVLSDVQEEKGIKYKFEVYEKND
Method in brief: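 His6-tagged human Dfr, purified by nickel affinity (stepwise imidazole in 0.1 M potassium phosphate, pH 8.0), then gel filtration in 0.1 M potassium phosphate, pH 7.5. Protein quantified by Bio-Rad assay. Kinetic assay at pH 7. Test compound tested up to the highest concentration that absorbance and precipitation allowed. IC50 determined per earlier method, with Ki calculated from IC50.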

DfrB1 [1] = target: T3, DfrB1 (Escherichia coli, UniProt P00383); assay: DfrB1 inhibition, spectrophotometric kinetic assay; format: biochemical; conditions: for IC50: DfrB1 IC50, pH 7; for Hill coefficient: DfrB1 inhibition, Hill plot; for fold change of DfrB1 Ki relative to 1: greater Ki / weaker than 1; for inhibition of DfrB1 (in words): at the highest concentration that could be assayed
T3 sequence (P00383 1-78): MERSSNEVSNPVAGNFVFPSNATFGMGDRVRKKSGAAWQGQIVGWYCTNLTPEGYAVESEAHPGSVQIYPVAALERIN

apo-DfrB1 = conditions: read-out: Kd1; binding on the apo-DfrB1; cited from earlier work
[2] = Solubility limit in assay medium; format: physicochemical; conditions: 10% DMSO, aqueous with cosolvent or surfactant or cyclodextrin
E. coli expressing DfrB4 = conditions: highest TMP concentration dissolved in the medium, 600 μg/mL; cited from earlier work
DfrB1 [3] = target: T3, DfrB1; conditions: DfrB1 substrate KM; cited from earlier work

| Ki (DfrB4) | IC50 (hDfr) | Ki (DfrB1 [1]) | IC50 (DfrB1 [1]) | Compound | other results |
| --- | --- | --- | --- | --- | --- |
| – | – | – | > 250 µM | O=C(O)c1ccc(OCCCCCCCCCCCCOc2ccc(C(=O)O)cc2)cc1 [Compound 15] | – |
| – | – | – | > 500 µM | O=C(O)c1ccc(OCCCCCCOc2ccc(C(=O)O)cc2)cc1 [Compound 12] | – |
| – | – | – | > 200 µM | O=C(O)c1ccc2cc(-c3ccc(OCCCCCCCCOc4ccc(-c5ccc6cc(C(=O)O)ccc6c5)cc4)cc3)ccc2c1 [Compound 18] | inhibition of DfrB1 (in words) (DfrB1 [1]): abolished inhibition |
| – | – | – | > 500 µM | O=C(O)Cc1ccc(OCCCCCCOc2ccc(CC(=O)O)cc2)cc1 [Compound 16] | inhibition of DfrB1 (in words) (DfrB1 [1]): No inhibition was observed |
| – | – | – | > 200 µM | O=C(O)CCc1ccc(OCCCCOc2ccc(CCC(=O)O)cc2)cc1 [Compound 17] | inhibition of DfrB1 (in words) (DfrB1 [1]): No inhibition was observed |
| 3.9 ± 0.9 µM | > 500 µM | 3.5 ± 1.7 µM | 110 ± 10 µM | O=C(O)c1ccc2[nH]c(-c3ccc(OCCC(O)COc4ccc(-c5nc6cc(C(=O)O)ccc6[nH]5)cc4)cc3)nc2c1 (stereo not shown) [Compound 3] | inhibition of hDfr (in words) (hDfr): no inhibition |

The remaining lines, values behind:

| Compound | Ki (DfrB4) | IC50 (hDfr) | Ki (DfrB1 [1]) | IC50 (DfrB1 [1]) | other results |
| --- | --- | --- | --- | --- | --- |
| O=C(O)c1ccc2nc(-c3ccc(OCCC(O)COc4ccc(-c5nc6ccc(C(=O)O)cc6[nH]5)cc4Br)c(Br)c3)[nH]c2c1 (stereo not shown) [Compound 20b] | 3.7 ± 0.7 µM | > 400 µM | 2.6 ± 0.7 µM | 80 ± 20 µM | – |
| O=C(O)c1ccc2nc(-c3ccc(OCC(COc4ccc(-c5nc6ccc(C(=O)O)cc6[nH]5)cc4)(COc4ccc(-c5nc6ccc(C(=O)O)cc6[nH]5)cc4)COc4ccc(-c5nc6ccc(C(=O)O)cc6[nH]5)cc4)cc3)[nH]c2c1 [Compound 31] | 1.9 ± 0.5 µM | – | 1.1 ± 0.3 µM | – | fold lower DfrB1 Ki than the best inhibitors (DfrB1 [1]): 2- to 12 fold; Hill coefficient (DfrB1 [1]): 1.1 ± 0.4 |
| O=C(O)c1ccc2[nH]c(-c3ccc(OCc4ccccc4COc4ccc(-c5nc6cc(C(=O)O)ccc6[nH]5)cc4)cc3)nc2c1 [Compound 33] | 11 ± 1.3 µM | – | 7.4 ± 2.7 µM | – | inhibition of hDfr (in words) (hDfr): no inhibition; Hill coefficient (DfrB1 [1]): 1.1 ± 0.1; fold change of DfrB1 Ki relative to 1 (DfrB1 [1]): 2 fold; mode of inhibition (Dixon plot) (DfrB1 [1]; varying NADPH, saturating DHF, with respect to NADPH binding): competitive |
| O=C(O)c1ccc2[nH]c(-c3cccc(OCC(O)COc4cccc(-c5nc6cc(C(=O)O)ccc6[nH]5)c4)c3)nc2c1 [Compound 19] | – | > 500 µM | 12 ± 3 µM | 400 ± 100 µM | fold change of DfrB1 Ki relative to 1 (DfrB1 [1]): 3 fold |
| Nc1nc(=O)c2c([nH]1)NCC(CNc1ccc(C(=O)N[C@@H](CCC(=O)O)C(=O)O)cc1)=N2 [DHF, dihydrofolate] | – | – | – | – | Kd (apo-DfrB1): 120 µM |
| O=C(O)c1ccc2nc(-c3ccc(OCCCOc4ccc(-c5nc6ccc(C(=O)O)cc6[nH]5)cc4Br)c(Br)c3)[nH]c2c1 [Compound 21] | – | > 400 µM | 1.7 ± 0.6 µM | 60 ± 20 µM | – |
| O=C(O)c1ccc2[nH]c(-c3ccc(OCc4ccc(COc5ccc(-c6nc7cc(C(=O)O)ccc7[nH]6)cc5)cc4)cc3)nc2c1 [Compound 11] | – | > 100 µM | 6.1 µM | – | solubility [2]: ≤ 100 µM; inhibition of hDfr (in words) (hDfr): did not inhibit |
| COc1cc(Cc2cnc(N)nc2N)cc(OC)c1OC [TMP, Trimethoprim, reference compound] | 550 µM | – | 600 µM | – | TMP resistance conferred by DfrB4 expression (E. coli expressing DfrB4): complete resistance |
| NC(=O)C1=CN([C@@H]2O[C@H](COP(=O)(O)OP(=O)(O)OC[C@H]3O[C@@H](n4cnc5c(N)ncnc54)[C@H](OP(=O)(O)O)[C@@H]3O)[C@@H](O)[C@H]2O)C=CC1 [NADPH] | – | – | – | – | Kd (apo-DfrB1): 2.5 µM; Km (DfrB1 [3]): 1.6 ± 0.02 µM; Km (DfrB4; DfrB4 substrate KM): 2.8 ± 0.6 µM |
| O=C(O)c1ccc2[nH]c(-c3ccc(OC/C=C/COc4ccc(-c5nc6cc(C(=O)O)ccc6[nH]5)cc4)cc3)nc2c1 [Compound 10] | – | > 400 µM | 2.8 ± 0.8 µM | 90 ± 20 µM | inhibition of hDfr (in words) (hDfr): did not inhibit |
